Assay results reported in ChEMBL document CHEMBL1781906, “New quinolin-4-yl-1,2,3-triazoles carrying amides, sulphonamides and amidopiperazines as potential antitubercular agents” (2011).
Values after ≈ are worked out from the molar mass of the structure shown.

Experiments:
Format in all cases: functional
[1] = tested on: Mycobacterium tuberculosis; experiment: Antimycobacterial activity against Mycobacterium tuberculosis H37Rv ATCC 27294 after 7 days by resazurin method; details: H37Rv ATCC 27294, 168 h
How it was run: (§1)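 H37Rv was grown in Middlebrook 7H9 broth with 10% OADC, diluted to McFarland 2 in the same medium, and added to fresh medium in 96-well plates with compound. Compounds were tested at 1, 10 and 100. The dye turned pink in controls after […] at 37 °C.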

[2] = tested on: Mycobacterium tuberculosis; experiment: Antimycobacterial activity against Mycobacterium tuberculosis H37Rv ATCC 27294 assessed as inhibition of bacterial growth at 1 to 100 ug/ml after 7 days by resazurin method; how it was run: as §1
[3] = tested on: Pseudomonas aeruginosa; experiment: Antibacterial activity against Pseudomonas aeruginosa ATCC 27853 after 18 to 24 hrs by […]
[4] = tested on: Staphylococcus aureus; experiment: Antibacterial activity against Staphylococcus aureus ATCC 25923 after 18 to 24 hrs by serial plate dilution method
[5] = tested on: Streptococcus pyogenes; experiment: Antibacterial activity against Streptococcus pyogenes after 18 to 24 hrs by serial plate dilution method
[6] = tested on: Klebsiella pneumoniae; experiment: Antibacterial activity against Klebsiella pneumoniae after 18 to 24 hrs by […]
[7] = tested on: Escherichia coli; experiment: Antibacterial activity against Escherichia coli ATCC 25922 after 18 to 24 hrs by […]
[8] = tested on: Mycolicibacterium smegmatis; experiment: Antimycobacterial activity against Mycobacterium smegmatis ATCC 19420 after 7 days by resazurin method; details: ATCC 19420, 168 h
How it was run: (§2)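 MIC was determined by resazurin microplate assay. Resazurin turns from blue to pink when reduced by viable cells, and wells with no colour change were scored as inhibited. Isoniazid and rifampicin were reference drugs.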

[9] = tested on: Mycolicibacterium fortuitum; experiment: Antimycobacterial activity against Mycobacterium fortuitum ATCC 19542 after 7 days by resazurin method; details: ATCC 19542, 168 h; how it was run: as §2

COc1ccc2nc(C)cc(-n3cc(CNS(=O)(=O)c4ccc(C)cc4)nn3)c2c1
MIC [1]: 10 µg/mL (≈ 23.6 µM) | inhibition (INH) [2]: 85% | MIC [3]: 6.25 µg/mL (≈ 14.8 µM) | MIC [4]: 3.12 µg/mL (≈ 7.37 µM) | MIC [5]: 6.25 µg/mL (≈ 14.8 µM) | MIC [6]: 6.25 µg/mL (≈ 14.8 µM) | MIC [7]: 6.25 µg/mL (≈ 14.8 µM) | MIC [8]: 100 µg/mL (≈ 236 µM) | MIC [9]: 100 µg/mL (≈ 236 µM)

COc1ccc(S(=O)(=O)NCc2cn(-c3cc(C)nc4ccc(OC)cc34)nn2)cc1
MIC [1]: 0.625 µg/mL (≈ 1.42 µM) | inhibition (INH) [2]: 90% | MIC [3]: 1.6 µg/mL (≈ 3.64 µM) | MIC [4]: 6.25 µg/mL (≈ 14.2 µM) | MIC [5]: 1.6 µg/mL (≈ 3.64 µM) | MIC [6]: 1.6 µg/mL (≈ 3.64 µM) | MIC [7]: 3.12 µg/mL (≈ 7.1 µM) | MIC [8]: 10 µg/mL (≈ 22.8 µM) | MIC [9]: 10 µg/mL (≈ 22.8 µM)

CCc1ccc(S(=O)(=O)NCc2cn(-c3cc(C)nc4ccc(OC)cc34)nn2)cc1
MIC [1]: 100 µg/mL (≈ 229 µM) | MIC [3]: 12.5 µg/mL (≈ 28.6 µM) | MIC [4]: 6.25 µg/mL (≈ 14.3 µM) | MIC [5]: 6.25 µg/mL (≈ 14.3 µM) | MIC [6]: 6.25 µg/mL (≈ 14.3 µM) | MIC [7]: 6.25 µg/mL (≈ 14.3 µM) | MIC [8]: 100 µg/mL (≈ 229 µM) | MIC [9]: 100 µg/mL (≈ 229 µM)

COc1ccc2nc(C)cc(-n3cc(CNS(=O)(=O)c4ccccc4)nn3)c2c1
MIC [1]: 100 µg/mL (≈ 244 µM) | MIC [3]: 6.25 µg/mL (≈ 15.3 µM) | MIC [4]: 12.5 µg/mL (≈ 30.5 µM) | MIC [5]: 6.25 µg/mL (≈ 15.3 µM) | MIC [6]: 6.25 µg/mL (≈ 15.3 µM) | MIC [7]: 6.25 µg/mL (≈ 15.3 µM) | MIC [8]: 100 µg/mL (≈ 244 µM) | MIC [9]: 100 µg/mL (≈ 244 µM)

COc1ccc2nc(C)cc(-n3cc(CN4CCN(C(=O)C5CC5)CC4)nn3)c2c1
MIC [1]: 5 µg/mL (≈ 12.3 µM) | inhibition (INH) [2]: 90% | MIC [3]: 0.4 µg/mL (≈ 0.984 µM) | MIC [4]: 0.8 µg/mL (≈ 1.97 µM) | MIC [5]: 0.4 µg/mL (≈ 0.984 µM) | MIC [6]: 0.2 µg/mL (≈ 0.492 µM) | MIC [7]: 0.4 µg/mL (≈ 0.984 µM) | MIC [8]: 100 µg/mL (≈ 246 µM) | MIC [9]: 100 µg/mL (≈ 246 µM)

COc1ccc2nc(C)cc(-n3cc(CN4CCN(C(=O)C5CCC5)CC4)nn3)c2c1
MIC [1]: 10 µg/mL (≈ 23.8 µM) | inhibition (INH) [2]: 90% | MIC [3]: 0.8 µg/mL (≈ 1.9 µM) | MIC [4]: 1.6 µg/mL (≈ 3.8 µM) | MIC [5]: 1.6 µg/mL (≈ 3.8 µM) | MIC [6]: 3.12 µg/mL (≈ 7.42 µM) | MIC [7]: 1.6 µg/mL (≈ 3.8 µM) | MIC [8]: 100 µg/mL (≈ 238 µM) | MIC [9]: 100 µg/mL (≈ 238 µM)

COc1ccc2nc(C)cc(-n3cc(CN4CCN(C(=O)c5ccc(F)cc5)CC4)nn3)c2c1
MIC [1]: 1 µg/mL (≈ 2.17 µM) | inhibition (INH) [2]: 90% | MIC [3]: 1.6 µg/mL (≈ 3.47 µM) | MIC [4]: 0.8 µg/mL (≈ 1.74 µM) | MIC [5]: 0.4 µg/mL (≈ 0.869 µM) | MIC [6]: 0.8 µg/mL (≈ 1.74 µM) | MIC [7]: 0.8 µg/mL (≈ 1.74 µM) | MIC [8]: 1 µg/mL (≈ 2.17 µM) | MIC [9]: 10 µg/mL (≈ 21.7 µM)

COc1ccc2nc(C)cc(-n3cc(CN4CCN(C(=O)c5ccccc5F)CC4)nn3)c2c1
MIC [1]: 1 µg/mL (≈ 2.17 µM) | inhibition (INH) [2]: 90% | MIC [3]: 3.12 µg/mL (≈ 6.78 µM) | MIC [4]: 0.8 µg/mL (≈ 1.74 µM) | MIC [5]: 0.4 µg/mL (≈ 0.869 µM) | MIC [6]: 1.6 µg/mL (≈ 3.47 µM) | MIC [7]: 1.6 µg/mL (≈ 3.47 µM) | MIC [8]: 5 µg/mL (≈ 10.9 µM) | MIC [9]: 100 µg/mL (≈ 217 µM)

COc1ccc2nc(C)cc(-n3cc(CN4CCN(C(=O)c5ccccc5Cl)CC4)nn3)c2c1
MIC [1]: 10 µg/mL (≈ 21 µM) | MIC [3]: 3.12 µg/mL (≈ 6.54 µM) | MIC [4]: 3.12 µg/mL (≈ 6.54 µM) | MIC [5]: 3.12 µg/mL (≈ 6.54 µM) | MIC [6]: 3.12 µg/mL (≈ 6.54 µM) | MIC [7]: 6.25 µg/mL (≈ 13.1 µM) | MIC [8]: 100 µg/mL (≈ 210 µM) | MIC [9]: 100 µg/mL (≈ 210 µM)

CCc1ccc(C(=O)N2CCN(Cc3cn(-c4cc(C)nc5ccc(OC)cc45)nn3)CC2)cc1
MIC [1]: 100 µg/mL (≈ 213 µM) | MIC [3]: 6.25 µg/mL (≈ 13.3 µM) | MIC [4]: 6.25 µg/mL (≈ 13.3 µM) | MIC [5]: 6.25 µg/mL (≈ 13.3 µM) | MIC [6]: 3.12 µg/mL (≈ 6.63 µM) | MIC [7]: 3.12 µg/mL (≈ 6.63 µM) | MIC [8]: 100 µg/mL (≈ 213 µM) | MIC [9]: 100 µg/mL (≈ 213 µM)

COc1ccc2nc(C)cc(-n3cc(CN4CCN(C(=O)c5ccc(C)cc5)CC4)nn3)c2c1
MIC [1]: 100 µg/mL (≈ 219 µM) | MIC [3]: 12.5 µg/mL (≈ 27.4 µM) | MIC [4]: 6.25 µg/mL (≈ 13.7 µM) | MIC [5]: 6.25 µg/mL (≈ 13.7 µM) | MIC [6]: 12.5 µg/mL (≈ 27.4 µM) | MIC [7]: 6.25 µg/mL (≈ 13.7 µM) | MIC [8]: 100 µg/mL (≈ 219 µM) | MIC [9]: 100 µg/mL (≈ 219 µM)

COc1ccc(C(=O)N2CCN(Cc3cn(-c4cc(C)nc5ccc(OC)cc45)nn3)CC2)cc1
MIC [1]: 0.625 µg/mL (≈ 1.32 µM) | inhibition (INH) [2]: 90% | MIC [3]: 3.12 µg/mL (≈ 6.6 µM) | MIC [4]: 0.8 µg/mL (≈ 1.69 µM) | MIC [5]: 1.6 µg/mL (≈ 3.39 µM) | MIC [6]: 1.6 µg/mL (≈ 3.39 µM) | MIC [7]: 0.4 µg/mL (≈ 0.846 µM) | MIC [8]: 5 µg/mL (≈ 10.6 µM) | MIC [9]: 10 µg/mL (≈ 21.2 µM)

COc1ccc2nc(C)cc(-n3cc(CN4CCN(C(=O)c5ccccc5)CC4)nn3)c2c1
MIC [1]: 10 µg/mL (≈ 22.6 µM) | inhibition (INH) [2]: 85% | MIC [3]: 0.4 µg/mL (≈ 0.904 µM) | MIC [4]: 0.8 µg/mL (≈ 1.81 µM) | MIC [5]: 0.8 µg/mL (≈ 1.81 µM) | MIC [6]: 0.4 µg/mL (≈ 0.904 µM) | MIC [7]: 0.4 µg/mL (≈ 0.904 µM) | MIC [8]: 100 µg/mL (≈ 226 µM) | MIC [9]: 100 µg/mL (≈ 226 µM)

O=C(O)c1cn(C2CC2)c2cc(N3CCNCC3)c(F)cc2c1=O [CIPROFLOXACIN]
MIC [3]: 0.4 µg/mL (≈ 1.21 µM) | MIC [4]: 1 µg/mL (≈ 3.02 µM) | MIC [5]: 0.4 µg/mL (≈ 1.21 µM) | MIC [6]: 0.05 µg/mL (≈ 0.151 µM)

NNC(=O)c1ccncc1 [ISONIAZID]
MIC [1]: 0.7 µg/mL (≈ 5.1 µM) | inhibition (INH) [2]: 95% | MIC [8]: 50 µg/mL (≈ 365 µM) | MIC [9]: 12.5 µg/mL (≈ 91.1 µM)

CO[C@H]1/C=C/O[C@@]2(C)Oc3c(C)c(O)c4c(O)c(c(/C=N/N5CCN(C)CC5)c(O)c4c3C2=O)NC(=O)/C(C)=C\C=C\[C@H](C)[C@H](O)[C@@H](C)[C@@H](O)[C@@H](C)[C@H](OC(C)=O)[C@@H]1C [RIFAMPIN]
MIC [1]: 0.5 µg/mL (≈ 0.608 µM) | inhibition (INH) [2]: 95% | MIC [8]: 1.5 µg/mL (≈ 1.82 µM) | MIC [9]: 1.5 µg/mL (≈ 1.82 µM)
